16 molecules from PubChem BioAssay can be followed below.

Activity calls are given as the source filed them.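 The calls were made as follows, unless noted: active = viability at or below 10% of carrier control in both of two separate runs; inconclusive = viability at or below 10% in only one of the two runs; inactive = the rest.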

Assay [1] in a line: SK-BR-3 cell growth inhibitors, pilot screen, 24 h, human (AID 572).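 Also: compound exposure lasted between 18 and 24 h rather than exactly 24 h; 100% = carrier-treated control wells.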 The conditions noted are these: SK-BR-3 viability, CellTiter-Glo luminescence, at 10 µM, stronger effect = lower value.
Assay [2] can be described thus: HUVEC growth inhibition – cell-based, human, primary screen (AID 575;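 active = viability at or below 30% in both replicate assays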;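 also: 100% = median of untreated cell wells with 0.1% DMSO on each plate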). The conditions noted are these: HUVEC proliferation, CellTiter-Glo luminescence, 72 h; at 10 µM; stronger effect = lower value. The method in brief: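 material = primary HUVEC, no more than 12 passages | input = 1250 cells per well | controls = vehicle and MePR control wells | measured by = CTG luminescence | times = 72 h compound incubation | format = collagen-coated 384-well format | read-out = % viability vs DMSO wells | doses = single 10 µM dose, 0.1% DMSO, from 5x medium stock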
(In general: Cellular ATP, detected with luciferase, serves as a proxy for viable cell number.)

Assay [3] can be described thus: growth inhibitors of H69AR lung tumor, primary screen, human, duplicate replicates (AID 580;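 active = viability at or under a set limit in both replicates, limit being median viability minus 3 SD, cut at about 48% in these data, passing the limit was not always enough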;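 also: 100% = mean luminescence of untreated wells and 0% = no signal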). Particulars: H69AR lung tumor cells viability, ATP luminescence, 72 h; at 10 µM; stronger effect = lower value.
Assay [4] in a line: reversal of MRP1-mediated doxorubicin resistance, pilot screen, H69AR cells, doxorubicin co-treatment (AID 601;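 active = viability loss from added drug above about 55%, and viability with drug at most 40%, in both replicates, limit read from the data, passing the limit was not always enough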). Particulars: CellTiter-Glo, 72 h, at 10 µM; for differential viability (reversal): stronger effect = higher value.
A short description of assay [5]: 384-well plate pilot, post-Golgi transport modulator project, inhibition of yeast transport mutant growth (AID 636; in the data active = inhibition above about 31%). Particulars: absorbance 615 nm, about 18 h, stronger effect = higher value.
A short description of assay [6]: growth suppression of yeast trafficking mutant, preliminary HTS, modulators of trafficking downstream of Golgi apparatus project, 1536-format plate, OD 615 nm (AID 637; in the data active = inhibition above about 30%). The conditions noted are these: yeast transport mutant growth, absorbance 615 nm, 18 h; stronger effect = higher value.
Setting [7] is: H69AR cells + 2 uM doxorubicin, measured here: viability with 2 uM doxorubicin, stronger effect = lower value.
The mark [8] stands for this setting: H69AR cells, compound alone cytotoxicity.

For the molecule `O=C(c1ccc(F)cc1)C1CCN(CCn2c(=O)[nH]c3ccccc3c2=O)CC1`, the viability in assay [1] is 94% (inactive); in assay [2], 89.5% (inactive); in assay [3], 96.2% (inactive); in assay [4] (setting [7]), 94.3%; in assay [4] (setting [8]) it was 96.2%. For the same molecule, in assay [4] (H69AR cells + 2 uM doxorubicin), the differential viability (reversal) is 1.93% (inactive). In addition, the inhibition in assay [5] was -2.73% (inactive); in assay [6] it was 1.33% (inactive).

Consider `CCCCNC(=O)NS(=O)(=O)c1ccc(C)cc1`, for which the viability in assay [1] was 97% (inactive); in assay [2] it was 76.7% (inactive); in assay [3], 95.3% (inactive); in assay [4] (setting [7]) it was 101%; in assay [4] (setting [8]), 95.3%. For the same molecule, in assay [4] (H69AR cells + 2 uM doxorubicin), the differential viability (reversal) is -5.94% (inactive). The inhibition in assay [5] was -1.04% (inactive); in assay [6], -2.5% (inactive).

As to `COc1ccccc1NC(=O)N(Cc1ccco1)Cc1cc2cccc(C)c2[nH]c1=O`, the viability is 90% (inactive) in assay [1]; 70.9% (inactive) in assay [2]; 75.8% (inactive) in assay [3]; 74.7% in assay [4] (setting [7]); 75.8% in assay [4] (setting [8]). The differential viability (reversal) in assay [4] (H69AR cells + 2 uM doxorubicin) is 1.06% (inactive). Also, the results for the inhibition in assay [5] and in assay [6] were -8.27% (inactive) and -1.45% (inactive), respectively.

For the molecule `COc1ccc(-n2c(SCC(=O)N3CCCCC3C)nnc2-c2cccnc2)cc1` (stereo not drawn), the viability is 87% (inactive) in assay [1]; 98.7% (inactive) in assay [2]; 102% (inactive) in assay [3]; 91.1% in assay [4] (setting [7]); 102% in assay [4] (setting [8]). Also, the differential viability (reversal) in assay [4] (H69AR cells + 2 uM doxorubicin) is 10.5% (inactive). Also, the inhibition in assay [5] was -5.54% (inactive); in assay [6], 2% (inactive).

In the case of `CCOC(=O)N(C)c1ccc(C(O)(C(F)(F)F)C(F)(F)F)cc1`, the viability in assay [1] was 92% (inactive); in assay [2], 91.7% (inactive); in assay [3], 102% (inactive); in assay [4] (setting [7]), 97.1%; in assay [4] (setting [8]), 102%. Moreover, the differential viability (reversal) in assay [4] (H69AR cells + 2 uM doxorubicin) is 5.16% (inactive). The figures for the inhibition in assay [5] and in assay [6] were 1.76% (inactive) and -6.55% (inactive), respectively.

On to `Cc1ccc(C(C(=O)NC2CCCCC2)N(C(=O)c2csnn2)C2CCCC2)o1` (stereo not drawn), for which the viability in assay [1] is 108% (inactive); in assay [2], 101% (inactive); in assay [3], 80.4% (inactive); in assay [4] (setting [7]) it was 79.4%; in assay [4] (setting [8]), 80.4%. Also, the differential viability (reversal) in assay [4] (H69AR cells + 2 uM doxorubicin) is 1.01% (inactive). Further, the inhibition in assay [5] is -0.65% (inactive); in assay [6], -2.46% (inactive).

With `Cc1nc(NC2=NCN(CCCN3CCOCC3)CN2)nc2c(C)cccc12`, the viability was 158% (inactive) in assay [1]; 67.4% (inactive) in assay [2]; 53.4% (inactive) in assay [3]; 65.8% in assay [4] (setting [7]); 53.4% in assay [4] (setting [8]). In assay [4] (H69AR cells + 2 uM doxorubicin), the differential viability (reversal) is -12.3% (inactive). The inhibition was -4.34% (inactive) in assay [5] and 0.16% (inactive) in assay [6].

Turning to `O=C(CSc1nc2ccccc2[nH]1)N1CCCCC1`, the viability in assay [1] was 106% (inactive); in assay [2], 102% (inactive); in assay [3], 92.9% (inactive); in assay [4] (setting [7]), 83.9%; in assay [4] (setting [8]) it was 92.9%. The differential viability (reversal) in assay [4] (H69AR cells + 2 uM doxorubicin) is 8.96% (inactive). The figures for the inhibition in assay [5] and in assay [6] were -6.44% (inactive) and 5.09% (inactive), respectively.

Consider `Cc1ccc(Cn2nnnc2CN2CCC(O)(c3ccccc3F)CC2)cc1`, for which the viability is 62% (inactive) in assay [1]; 92.6% (inactive) in assay [2]; 83.1% (inactive) in assay [3]; 85.4% in assay [4] (setting [7]); 83.1% in assay [4] (setting [8]). The differential viability (reversal) in assay [4] (H69AR cells + 2 uM doxorubicin) is -2.32% (inactive). Further, the inhibition in assay [5] is -8.36% (inactive); in assay [6], -0.65% (inactive).

As to `N#Cc1c(NCc2ccccc2)ccnc1NCc1cccnc1`, the viability in assay [1] was 78% (inactive); in assay [2], 59.2% (inactive); in assay [3], 98.6% (inactive); in assay [4] (setting [7]), 94.3%; in assay [4] (setting [8]) it was 98.6%. Besides, the differential viability (reversal) in assay [4] (H69AR cells + 2 uM doxorubicin) was 4.3% (inactive). The inhibition in assay [5] was -6.08% (inactive); in assay [6], -0.55% (inactive).

As to `C=CCn1c(SCC(=O)NCC2CCCO2)nc2scc(-c3ccco3)c2c1=O` (stereo not drawn), the viability in assay [1] is 112% (inactive); in assay [2], 88.2% (inactive); in assay [3] it was 92.9% (inactive); in assay [4] (setting [7]) it was 94.2%; in assay [4] (setting [8]), 92.9%. Besides, the differential viability (reversal) in assay [4] (H69AR cells + 2 uM doxorubicin) was -1.34% (inactive). In addition, the results for the inhibition in assay [5] and in assay [6] were -3.84% (inactive) and 2.58% (inactive), respectively.

Turning to `O=C(CCn1c(=O)sc2ccccc21)NCc1ccc2c(c1)OCO2`, the viability in assay [1] is 75% (inactive); in assay [2], 111% (inactive); in assay [3], 99.9% (inactive); in assay [4] (setting [7]), 91.5%; in assay [4] (setting [8]) it was 99.9%. Moreover, the differential viability (reversal) in assay [4] (H69AR cells + 2 uM doxorubicin) was 8.43% (inactive). Besides, the results for the inhibition in assay [5] and in assay [6] were -0.81% (inactive) and -2.91% (inactive), respectively.

In the case of `CC(=O)NCCC(=O)Nc1ccc(C)c(F)c1`, the viability in assay [1] was 110% (inactive); in assay [2] it was 110% (inactive); in assay [3], 91.4% (inactive); in assay [4] (setting [7]) it was 108%; in assay [4] (setting [8]) it was 91.4%. Further, the differential viability (reversal) in assay [4] (H69AR cells + 2 uM doxorubicin) is -17% (inactive). For the same molecule, the inhibition was -2.05% (inactive) in assay [5] and 3.09% (inactive) in assay [6].

On to `COc1ccc2cnn(-c3ccccc3C)c(=O)c2c1OC`, for which the viability in assay [1] is 88% (inactive); in assay [2] it was 85.5% (inactive); in assay [3], 106% (inactive); in assay [4] (setting [7]) it was 108%; in assay [4] (setting [8]) it was 106%. Moreover, the differential viability (reversal) in assay [4] (H69AR cells + 2 uM doxorubicin) is -1.29% (inactive). Besides, the results for the inhibition in assay [5] and in assay [6] were -3.24% (inactive) and 0.55% (inactive), respectively.

On to `O=C(Nc1cccc2ccccc12)N1CCN(c2ccccc2)CC1`, for which the viability was 89% (inactive) in assay [1]; 96.8% (inactive) in assay [2]; 94.4% (inactive) in assay [3]; 101% in assay [4] (setting [7]); 94.4% in assay [4] (setting [8]). For the same molecule, the differential viability (reversal) in assay [4] (H69AR cells + 2 uM doxorubicin) was -7% (inactive). The inhibition in assay [5] is -0.91% (inactive); in assay [6], 0.49% (inactive).

On to `Cc1[nH]nc(N=CC2=C(O)CC(C)(C)CC2=O)c1-c1ccccc1`, for which the viability in assay [1] was 85% (inactive); in assay [2], 100% (inactive); in assay [3] it was 88.6% (inactive); in assay [4] (setting [7]), 95.3%; in assay [4] (setting [8]), 88.6%. In addition, the differential viability (reversal) in assay [4] (H69AR cells + 2 uM doxorubicin) was -6.69% (inactive). Moreover, the inhibition was -0.95% (inactive) in assay [5] and 1.09% (inactive) in assay [6].

As a reminder, the viability is a read-out of living cells in per cent, often relative to untreated cells. What is called inhibition is the drop in the measured response relative to a control, in per cent.
